According to ChEMBL document CHEMBL4622987, “Folate Receptor Targeting and Cathepsin B-Sensitive Drug Delivery System for Selective Cancer Cell Death and Imaging” (ACS Med Chem Lett, 2020):

What was measured:
[1] = Cytotoxicity against human 16HBE cells assessed as reduction in cell viability at 20 uM measured after 72 hrs by MTT assay relative to control; format: cell-based; conditions: 16HBE (16HBE14o-) cells, read-out: INH
Summary of the method: (§1)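 Cancer or normal human cells were exposed to a range of concentrations for 72 h. Viability was read by MTT assay. IC50 was derived from the concentration–response curves, and percent viability loss was taken at 20 μM.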

[2] = Drug uptake in folate receptor negative human 16HBE cells assessed as accumulation of compound at 5 uM incubated for 24 hrs by Hoechst 33342 staining based confocal microscopy; format: ADME, cell-based; conditions: 16hbe14o-
Summary of the method: (§2)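 Cells were incubated with 5 μM conjugate for 24 h. Nuclei were counterstained with Hoechst 33342 (1 μg/mL). Cellular fluorescence and its localisation were imaged by confocal microscopy.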

A549 [3] = test: Cytotoxicity against FR-negative human A549 cells assessed as reduction in cell viability at 20 uM measured after 72 hrs by MTT assay relative to control; format: functional; conditions: A549, 72 h; summary of the method: as §1
Cathepsin B [4] = biological target: T1, Cathepsin B (Homo sapiens, UniProt P07858); test: (§3) Prodrug release in FR-overexpressing human SKHEP1 cells assessed as cathepsin B-mediated 7-ethyl-10-hydroxycamptothecin accumulation in nucleus at 5 uM preincubated with folic acid for 1 hr followed by compound treatment for 24 hrs by Hoechst 33342 staining based confocal microscopy; format: ADME, cell-based; conditions: sk-hep1, 24 h
Summary of the method: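 SK-Hep-1 cells were pre-exposed to 3 mM free folic acid for 1 h to block the folate receptor, then given 5 μM conjugate for 24 h. Hoechst 33342 (1 μg/mL) was used as the nuclear stain, with confocal microscopy read-out.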

Cathepsin B [5] = biological target: T1, Cathepsin B; test: Prodrug release assessed as cathepsin B (unknown origin)-mediated cleavage of GFLG peptide of parent compound by measuring formation of 7-ethyl-10-hydroxycamptothecin at 37 degreeC in presence of cathepsin B inhibitor CA-074 Me by fluorescence spectroscopy; format: ADME
Cathepsin B [6] = biological target: T1, Cathepsin B; test: as §3, with “cathepsin B inhibitor CA-074 Me” for “folic acid”, “24 hrs” for “1 hr”; format: ADME, cell-based; conditions: sk-hep1, 24 h
Summary of the method: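 SK-Hep-1 cells were pretreated with 20 μM CA-074 Me (cathepsin B inhibitor) for 24 h, then given 5 μM conjugate for 24 h. Nuclei were stained with Hoechst 33342 (1 μg/mL), and cells were imaged by confocal microscopy.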

HeLa = test: Cytotoxicity against FR-positive human HeLa cells assessed as reduction in cell viability measured after 72 hrs by MTT assay; format: functional, cell-based; summary of the method: as §1
[7] = Retention time of the compound by RP-HPLC analysis/mass spectrometry; format: physicochemical
Cathepsin B [8] = biological target: T1, Cathepsin B; test: Prodrug release assessed as cathepsin B (unknown origin)-mediated cleavage of parent compound by measuring retention time of folic acid linked-glycyl-hydroxypehylalanine by RP-HPLC analysis/mass spectrometry; format: ADME
Summary of the method: (§4)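 The cathepsin B digest of the conjugate was analysed by analytical RP-HPLC with mass spectrometry. Cleavage products were assigned from their retention times and [M+H]+ or [M+Na]+ ions.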

Cathepsin B [9] = biological target: T1, Cathepsin B; test: Prodrug release assessed as cathepsin B (unknown origin)-mediated cleavage of GFLG peptide of parent compound by measuring retention time of 7-ethyl-10-hydroxycamptothecin by RP-HPLC analysis/mass spectrometry; format: ADME; summary of the method: as §4
SiHa = test: Cytotoxicity against FR-positive human SiHa cells assessed as reduction in cell viability measured after 72 hrs by MTT assay; format: functional, cell-based; summary of the method: as §1
Cathepsin B [10] = biological target: T1, Cathepsin B; test: Prodrug release assessed as cathepsin B (unknown origin)-mediated cleavage of parent compound by measuring retention time of cyclic dipeptide matography-mass spectrometry; format: ADME
Cathepsin B [11] = biological target: T1, Cathepsin B; test: Prodrug release assessed as cathepsin B (unknown origin)-mediated cleavage of GFLG peptide of parent compound by measuring formation of 7-ethyl-10-hydroxycamptothecin at 37 degreeC by fluorescence spectroscopy; format: ADME
Summary of the method: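 The conjugate was incubated with cathepsin B at 37 °C, alongside an enzyme-free control. Release of free SN38 was followed as the rise in fluorescence over time (λex 365 nm, λem 540 nm).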

Cathepsin B [12] = biological target: T1, Cathepsin B; test: Prodrug release in FR-overexpressing human SKHEP1 cells assessed as cathepsin B-mediated 7-ethyl-10-hydroxycamptothecin accumulation in nucleus at 5 uM incubated for 24 hrs by Hoechst 33342 staining based confocal microscopy; format: ADME, cell-based; conditions: sk-hep1, 24 h; summary of the method: as §2
[13] = Drug uptake in folate receptor negative human A549 cells assessed as accumulation of compound in lysosomes by measuring fluorescence intensity at 5 uM incubated for 24 hrs by Hoechst 33342 staining based confocal microscopy; format: ADME, cell-based; conditions: a549, 24 h; summary of the method: as §2
SK-HEP1 = test: Cytotoxicity against FR-positive human SKHEP1 cells assessed as reduction in cell viability measured after 72 hrs by MTT assay; format: functional, cell-based; conditions: SK-HEP1, 72 h; summary of the method: as §1
16HBE14o- = test: Cytotoxicity against human 16HBE cells assessed as reduction in cell viability measured after 72 hrs by MTT assay; format: cell-based
A549 [14] = test: Cytotoxicity against FR-negative human A549 cells assessed as reduction in cell viability measured after 72 hrs by MTT assay; format: functional, cell-based; conditions: A549, 72 h

Structure (SMILES) | cytotoxicity at 72 h, 20 µM [1] | Drug uptake [2] | inhibition at 20 µM (A549 [3]) | Drug metabolism (Cathepsin B [4]) | Drug metabolism (Cathepsin B [5]) | Drug metabolism (Cathepsin B [6]) | IC50 (HeLa) | Retention_time [7] | Retention_time (Cathepsin B [8]) | Retention_time (Cathepsin B [9]) | IC50 (SiHa) | Retention_time (Cathepsin B [10]) | Drug metabolism (Cathepsin B [11]) | Drug metabolism (Cathepsin B [12]) | Drug uptake [13] | IC50 (SK-HEP1) | IC50 (16HBE14o-) | IC50 (A549 [14])
CCc1c2c(nc3ccc(OCc4ccc(NC(=O)CNC(=O)[C@H](CC(C)C)NC(=O)[C@H](Cc5ccccc5)NC(=O)CNC(=O)COCCOCCOCCOCc5cn(CCOCCOCCOCCNC(=O)CC[C@H](NC(=O)c6ccc(NCc7cnc8nc(N)[nH]c(=O)c8n7)cc6)C(=O)O)nn5)cc4)cc13)-c1cc3c(c(=O)n1C2)COC(=O)[C@]3(O)CC | 24% | Not Active | 51% | Metabolite_Notdetected | Metabolite_Notdetected | Metabolite_Notdetected | 2000 to 3000 nM | 26.4 min | 21.4 min | 23.6 min | 2000 to 3000 nM | 34 min | Metabolite_Detected | Metabolite_Detected | Not Active | 2000 to 3000 nM | – | –
CCc1c2c(nc3ccc(O)cc13)-c1cc3c(c(=O)n1C2)COC(=O)[C@]3(O)CC [7-ETHYL-10-HYDROXYCAMPTOTHECIN] | – | – | – | – | – | – | 300 to 1000 nM | – | – | – | 300 to 1000 nM | – | – | – | – | 300 to 1000 nM | 300 to 1000 nM | 300 to 1000 nM
